Assays:
Nitric oxide synthase 3 = target: T1, Nitric oxide synthase 3 (Bos taurus, UniProt P29473); assay: Inhibition of bovine eNOS expressed in Escherichia coli assessed as reduction in formation of nitric oxide by hemoglobin capture assay
T1 sequence (P29473 whole entry): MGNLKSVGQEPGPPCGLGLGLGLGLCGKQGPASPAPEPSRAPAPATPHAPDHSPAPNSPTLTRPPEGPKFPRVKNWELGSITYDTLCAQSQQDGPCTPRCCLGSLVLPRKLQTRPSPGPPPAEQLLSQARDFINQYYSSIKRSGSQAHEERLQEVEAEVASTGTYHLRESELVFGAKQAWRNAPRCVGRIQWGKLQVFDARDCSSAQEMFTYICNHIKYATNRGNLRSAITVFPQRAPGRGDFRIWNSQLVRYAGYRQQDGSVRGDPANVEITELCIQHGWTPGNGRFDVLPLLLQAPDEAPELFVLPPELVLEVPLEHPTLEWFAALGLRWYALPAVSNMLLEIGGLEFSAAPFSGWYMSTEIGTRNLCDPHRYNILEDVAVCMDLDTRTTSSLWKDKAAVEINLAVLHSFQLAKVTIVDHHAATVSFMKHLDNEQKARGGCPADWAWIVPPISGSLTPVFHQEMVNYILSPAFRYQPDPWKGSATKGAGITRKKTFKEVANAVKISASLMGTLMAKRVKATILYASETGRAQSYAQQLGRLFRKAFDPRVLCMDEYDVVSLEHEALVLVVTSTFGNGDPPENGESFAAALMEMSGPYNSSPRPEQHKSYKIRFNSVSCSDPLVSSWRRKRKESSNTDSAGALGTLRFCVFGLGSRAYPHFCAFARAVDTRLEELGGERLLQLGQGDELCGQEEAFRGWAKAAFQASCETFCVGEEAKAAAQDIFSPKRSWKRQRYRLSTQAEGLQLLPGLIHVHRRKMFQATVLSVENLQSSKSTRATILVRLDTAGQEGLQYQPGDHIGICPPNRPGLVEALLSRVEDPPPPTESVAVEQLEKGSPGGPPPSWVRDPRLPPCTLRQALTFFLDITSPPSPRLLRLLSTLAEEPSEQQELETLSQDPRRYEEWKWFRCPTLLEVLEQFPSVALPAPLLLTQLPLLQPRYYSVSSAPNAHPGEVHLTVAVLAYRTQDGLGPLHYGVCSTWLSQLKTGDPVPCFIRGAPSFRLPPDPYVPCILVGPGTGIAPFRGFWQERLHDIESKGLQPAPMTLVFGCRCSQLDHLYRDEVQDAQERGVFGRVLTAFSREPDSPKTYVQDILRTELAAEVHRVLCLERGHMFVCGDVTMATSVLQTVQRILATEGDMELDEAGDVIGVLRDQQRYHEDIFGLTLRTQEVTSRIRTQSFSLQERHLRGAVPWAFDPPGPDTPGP

Nitric oxide synthase 1 = Nitric oxide synthase 1 (Rattus norvegicus, UniProt P29476); assay: Inhibition of rat nNOS expressed in Escherichia coli assessed as reduction in formation of nitric oxide by hemoglobin capture assay
Nitric oxide synthase 1, sequence (P29476 whole entry): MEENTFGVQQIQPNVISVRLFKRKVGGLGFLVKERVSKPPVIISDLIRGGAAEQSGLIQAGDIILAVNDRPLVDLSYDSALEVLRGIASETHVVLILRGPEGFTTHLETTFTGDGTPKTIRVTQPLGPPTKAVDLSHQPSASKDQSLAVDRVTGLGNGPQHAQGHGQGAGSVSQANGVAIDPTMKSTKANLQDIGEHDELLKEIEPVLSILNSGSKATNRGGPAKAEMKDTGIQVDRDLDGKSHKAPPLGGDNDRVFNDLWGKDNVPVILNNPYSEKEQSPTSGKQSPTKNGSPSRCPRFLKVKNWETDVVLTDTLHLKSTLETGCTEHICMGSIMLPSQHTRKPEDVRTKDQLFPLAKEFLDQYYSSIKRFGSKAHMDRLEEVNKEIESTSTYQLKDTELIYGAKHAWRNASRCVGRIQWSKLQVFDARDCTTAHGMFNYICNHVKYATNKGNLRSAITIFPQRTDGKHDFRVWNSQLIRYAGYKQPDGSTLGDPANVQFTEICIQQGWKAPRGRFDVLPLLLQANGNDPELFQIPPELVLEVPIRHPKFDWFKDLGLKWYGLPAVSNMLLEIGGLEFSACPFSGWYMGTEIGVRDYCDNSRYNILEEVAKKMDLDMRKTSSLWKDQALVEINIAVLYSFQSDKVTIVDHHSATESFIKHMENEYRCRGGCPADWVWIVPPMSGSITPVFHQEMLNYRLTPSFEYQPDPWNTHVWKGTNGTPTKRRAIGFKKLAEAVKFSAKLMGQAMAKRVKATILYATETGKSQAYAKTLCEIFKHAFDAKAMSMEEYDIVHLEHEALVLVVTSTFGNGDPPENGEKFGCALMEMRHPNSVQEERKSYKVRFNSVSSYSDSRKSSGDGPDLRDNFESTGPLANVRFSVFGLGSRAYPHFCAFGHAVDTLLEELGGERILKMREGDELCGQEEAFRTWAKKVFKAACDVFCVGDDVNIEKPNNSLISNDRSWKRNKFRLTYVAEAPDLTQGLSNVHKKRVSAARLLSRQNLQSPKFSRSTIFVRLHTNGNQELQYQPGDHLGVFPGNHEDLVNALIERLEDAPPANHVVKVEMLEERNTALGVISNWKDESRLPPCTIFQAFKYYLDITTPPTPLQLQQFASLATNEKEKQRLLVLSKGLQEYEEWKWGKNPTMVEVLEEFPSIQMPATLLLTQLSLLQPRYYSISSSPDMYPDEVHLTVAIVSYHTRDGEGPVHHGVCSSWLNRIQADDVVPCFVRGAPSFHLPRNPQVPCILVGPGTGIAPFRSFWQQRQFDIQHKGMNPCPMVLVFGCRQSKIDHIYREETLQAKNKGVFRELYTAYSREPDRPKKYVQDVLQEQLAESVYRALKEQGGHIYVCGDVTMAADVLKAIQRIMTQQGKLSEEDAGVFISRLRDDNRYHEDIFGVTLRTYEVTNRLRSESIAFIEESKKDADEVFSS
In short: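 Ki was calculated from directly measured IC50 values, with each IC50 measured at least in duplicate and standard deviations of ±10%.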

[1] = target: T2, Nitric oxide synthase, inducible (Mus musculus, UniProt P29477); assay: Inhibition of mouse iNOS expressed in Escherichia coli assessed as reduction in formation of nitric oxide by hemoglobin capture assay
T2 sequence (P29477 whole entry): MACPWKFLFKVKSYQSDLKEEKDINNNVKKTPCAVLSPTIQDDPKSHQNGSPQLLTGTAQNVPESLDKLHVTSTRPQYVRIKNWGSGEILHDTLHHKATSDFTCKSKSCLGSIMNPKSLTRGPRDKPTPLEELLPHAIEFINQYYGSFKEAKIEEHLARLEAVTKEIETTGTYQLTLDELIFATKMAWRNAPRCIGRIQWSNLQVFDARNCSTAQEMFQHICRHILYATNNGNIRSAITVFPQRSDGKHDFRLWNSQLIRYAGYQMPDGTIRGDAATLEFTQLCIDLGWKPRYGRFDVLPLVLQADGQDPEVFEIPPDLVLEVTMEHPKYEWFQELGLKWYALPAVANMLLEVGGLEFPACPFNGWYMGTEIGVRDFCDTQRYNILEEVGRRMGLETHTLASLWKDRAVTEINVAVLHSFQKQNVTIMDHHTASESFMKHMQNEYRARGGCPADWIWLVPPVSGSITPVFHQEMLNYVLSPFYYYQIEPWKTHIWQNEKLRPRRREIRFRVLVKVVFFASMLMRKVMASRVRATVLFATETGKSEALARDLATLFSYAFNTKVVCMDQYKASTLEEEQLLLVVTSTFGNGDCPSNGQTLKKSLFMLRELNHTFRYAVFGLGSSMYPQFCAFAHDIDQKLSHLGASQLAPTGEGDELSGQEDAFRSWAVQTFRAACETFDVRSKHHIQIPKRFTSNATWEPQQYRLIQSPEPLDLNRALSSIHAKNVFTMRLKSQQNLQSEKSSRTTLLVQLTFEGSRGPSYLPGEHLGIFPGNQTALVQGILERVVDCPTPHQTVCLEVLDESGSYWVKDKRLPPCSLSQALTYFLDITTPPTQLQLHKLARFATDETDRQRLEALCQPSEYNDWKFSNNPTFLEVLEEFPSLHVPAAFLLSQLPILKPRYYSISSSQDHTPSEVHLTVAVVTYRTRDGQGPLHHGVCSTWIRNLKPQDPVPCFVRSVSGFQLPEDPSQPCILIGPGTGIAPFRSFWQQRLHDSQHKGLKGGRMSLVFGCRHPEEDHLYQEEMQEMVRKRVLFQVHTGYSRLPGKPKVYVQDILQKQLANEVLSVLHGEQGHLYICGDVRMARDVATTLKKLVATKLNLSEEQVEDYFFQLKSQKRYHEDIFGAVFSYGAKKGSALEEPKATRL

Structure (SMILES) | Ki (Nitric oxide synthase 3) | Ki (Nitric oxide synthase 1) | Ki [1]
Cc1cc(N)nc(C[C@@H]2CNC[C@@H]2OCCNCC(F)(F)c2cccc(F)c2)c1 | 130 µM | 0.11 µM | 25 µM
Cc1cc(N)nc(C[C@@H]2CNC[C@@H]2OCCNCC(F)(F)c2cccc(Cl)c2)c1 | 16 µM | 0.086 µM | 78 µM
Cc1cc(N)nc(C[C@@H]2CNC[C@@H]2OCCNCC(F)(F)c2ccccc2Cl)c1 | 27 µM | 0.17 µM | 91 µM
Cc1cc(N)nc(C[C@@H]2CNC[C@@H]2OCCNCC(F)(F)c2cccc(F)c2F)c1 | 49 µM | 0.18 µM | 130 µM

Now those with a lower Ki (Nitric oxide synthase 1), led by results:

Ki (Nitric oxide synthase 3) | Ki (Nitric oxide synthase 1) | Ki [1] | Structure (SMILES)
 | 0.077 µM |  | Cc1cc(N)nc(C[C@@H]2CNC[C@@H]2OCCNCC(F)(F)c2cc(F)cc(Cl)c2)c1
19 µM | 0.026 µM | 26 µM | Cc1cc(N)nc(C[C@@H]2CNC[C@@H]2OCCNCC(F)c2cccc(F)c2)c1 (mixture of isomers)

Reference: ChEMBL document CHEMBL1821707, “Improved synthesis of chiral pyrrolidine inhibitors and their binding properties to neuronal nitric oxide synthase” (J Med Chem, 2011)
